This passage reports EC50 and IC50 results from ChEMBL document CHEMBL1126808, “Asymmetric synthesis and biological evaluation of beta-L-(2R,5S)- and alpha-L-(2R,5R)-1,3-oxathiolane-pyrimidine and -purine nucleosides as potential anti-HIV agents” (J Med Chem, 1993).

Bounds are passed on as bounds.

Experiment [1] deals with Human immunodeficiency virus. The experiment can be described thus: Anti-HIV-1 activity against human peripheral blood mononuclear (PBM) cells infected with HIV-1 strain LAV. The experiment is classed as functional, organism-based. An outline of the steps:
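Mitogen-stimulated human PBM cells infected with HIV-1 LAV at MOI 0.1 (titred by limiting dilution in PBM cells). Compounds were diluted into medium from 40 mM DMSO stocks (final DMSO <0.25%) and added about 45 min after infection. Read-out was supernatant RT level. EC50 came from a median-effect plot of dose–effect data.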

The subject of experiment [2] is Human immunodeficiency virus 1. Put plainly: Cytotoxicity against human peripheral blood mononuclear (PBM) cells […]. Type of experiment: functional. An outline of the steps: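 Uninfected PHA-stimulated human PBM cells were cultured with or without drug, then aliquots were counted in trypan blue. IC50 came from a median-effect plot of dose–effect data.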

As to `OC[C@@H]1O[C@@H](n2cnc3c(Cl)ncnc32)CS1`, in experiment [1] (Human immunodeficiency virus 1), the 50% effective concentration (EC50) (commonly the concentration that produces a half-maximal response) was found to be 2.75 µM. The IC50 (in general, the concentration that inhibits the measured activity by half) in experiment [2] is more than 100 µM. `Nc1ncnc2c1ncn2[C@@H]1CS[C@H](CO)O1` gave a concentration for a half-maximal effect (EC50) in experiment [1] (Human immunodeficiency virus 1) of 1.01 µM. The IC50 in experiment [2] was more than 100 µM. The corresponding values for `O=c1[nH]c(=O)n([C@H]2CS[C@H](CO)O2)cc1Br` are 121 µM and more than 100 µM.

For `Nc1nc(=O)n([C@H]2CS[C@H](CO)O2)cc1F`, in experiment [1] (Human immunodeficiency virus 1), the EC50 was 0.43 µM. Besides, the half-inhibitory concentration (IC50) in experiment [2] was more than 100 µM. In the same order, the values of `Cc1cn([C@H]2CS[C@H](CO)O2)c(=O)[nH]c1=O` are 4.4 µM and more than 100 µM. In the same order, the values of `Cc1cn([C@H]2CS[C@H](CO)O2)c(=O)nc1N` are 0.45 µM and more than 100 µM. With `Nc1nc(Cl)c2ncn([C@@H]3CS[C@H](CO)O3)c2n1`, the midpoint of the response in experiment [1] (Human immunodeficiency virus 1), the EC50, lay at 9.8 µM. This compound also registered a half-inhibitory concentration (IC50) in experiment [2] of more than 100 µM. The corresponding values for `Cc1cn([C@@H]2CS[C@H](CO)O2)c(=O)[nH]c1=O` are 34.3 µM and more than 100 µM. The corresponding values for `OC[C@@H]1O[C@H](n2cnc3c(O)ncnc32)CS1` are more than 100 µM and more than 100 µM.

With `Nc1nc(Cl)c2ncn([C@H]3CS[C@H](CO)O3)c2n1`, the concentration for a half-maximal effect (EC50) in experiment [1] (Human immunodeficiency virus 1) was 42.1 µM. Also, the half-inhibitory concentration (IC50) in experiment [2] was more than 100 µM. The compound `O=c1[nH]c(=O)n([C@H]2CS[C@H](CO)O2)cc1Cl` showed an EC50 in experiment [1] (Human immunodeficiency virus 1) of more than 100 µM. In experiment [2], this compound yielded a half-inhibitory concentration (IC50) of more than 100 µM. Regarding `O=c1[nH]c(=O)n([C@H]2CS[C@H](CO)O2)cc1I`, in experiment [1] (Human immunodeficiency virus 1), the response was half-maximal at 157 µM (EC50). This compound returned a concentration for half-maximal inhibition (IC50) in experiment [2] of more than 100 µM. `O=c1ccn([C@@H]2CS[C@H](CO)O2)c(=O)[nH]1`: the EC50 in experiment [1] (Human immunodeficiency virus 1) is 11.7 µM. In experiment [2], the IC50 is more than 100 µM.

Compound `OC[C@@H]1O[C@@H](n2cnc3c(O)ncnc32)CS1` showed an EC50 in experiment [1] (Human immunodeficiency virus 1) of more than 100 µM. For the same compound, the half-inhibitory concentration (IC50) in experiment [2] is more than 100 µM.

Take `Nc1nc(=O)n([C@@H]2CS[C@H](CO)O2)cc1Cl`: in experiment [1] (Human immunodeficiency virus 1), the EC50 came out at 31.8 µM. The compound also gave a concentration for half-maximal inhibition (IC50) in experiment [2] of more than 100 µM. `O=c1[nH]c(=O)n([C@@H]2CS[C@H](CO)O2)cc1F` showed an EC50 in experiment [1] (Human immunodeficiency virus 1) of more than 100 µM. The IC50 in experiment [2] is more than 100 µM.

Turning to `Nc1nc(=O)n([C@H]2CS[C@H](CO)O2)cc1Br`, the EC50 in experiment [1] (Human immunodeficiency virus 1) is more than 100 µM. Besides, the half-inhibitory concentration (IC50) in experiment [2] was more than 100 µM. Regarding `O=c1[nH]c(=O)n([C@@H]2CS[C@H](CO)O2)cc1Cl`, the 50% effective concentration (EC50) in experiment [1] (Human immunodeficiency virus 1) was more than 100 µM. Further, in experiment [2], the concentration for half-maximal inhibition (IC50) is more than 100 µM. `O=c1[nH]c(=O)n([C@@H]2CS[C@H](CO)O2)cc1I`: it took 92.9 µM to reach a half-maximal effect in experiment [1] (Human immunodeficiency virus 1) (EC50). In experiment [2], the IC50 was more than 100 µM. `Nc1nc(O)c2ncn([C@@H]3CS[C@H](CO)O3)c2n1` registered an EC50 in experiment [1] (Human immunodeficiency virus 1) of 10.2 µM. In addition, in experiment [2], the IC50 is more than 100 µM. The corresponding values for `CNc1ncnc2c1ncn2[C@@H]1CS[C@H](CO)O1` are 15 µM and more than 100 µM.

Compound `OC[C@@H]1O[C@H](n2cnc3c(Cl)ncnc32)CS1` came in with an EC50 in experiment [1] (Human immunodeficiency virus 1) of 1.44 µM. Also, the 50% inhibitory concentration (IC50) in experiment [2] was more than 100 µM.

The compound `CNc1ncnc2c1ncn2[C@H]1CS[C@H](CO)O1` showed a half-maximal effective concentration (EC50) in experiment [1] (Human immunodeficiency virus 1) of 13 µM. Also, in experiment [2], the IC50 was more than 100 µM. The corresponding values for `Nc1ncnc2c1ncn2[C@H]1CS[C@H](CO)O1` are 78.9 µM and more than 100 µM. For `Nc1nc(F)nc2c1ncn2[C@@H]1CS[C@H](CO)O1`, in experiment [1] (Human immunodeficiency virus 1), the 50% effective concentration (EC50) came out at 16.3 µM. In addition, the half-inhibitory concentration (IC50) in experiment [2] is more than 100 µM. As to `Nc1nc(=O)n([C@@H]2CS[C@H](CO)O2)cc1I`, the half-maximal effective concentration (EC50) in experiment [1] (Human immunodeficiency virus 1) was 0.14 µM. The same compound displayed a 50% inhibitory concentration (IC50) in experiment [2] of more than 100 µM. The corresponding values for `Nc1nc(=O)n([C@@H]2CS[C@H](CO)O2)cc1Br` are 2.51 µM and more than 100 µM.

Turning to `O=c1[nH]c(=O)n([C@H]2CS[C@H](CO)O2)cc1F`, in experiment [1] (Human immunodeficiency virus 1), the 50% effective concentration (EC50) is more than 100 µM. This compound also gave an IC50 in experiment [2] of more than 100 µM. For the compound `Nc1nc(F)nc2c1ncn2[C@H]1CS[C@H](CO)O1`, in experiment [1] (Human immunodeficiency virus 1), the EC50 was found to be 15.8 µM. The compound further came in with an IC50 in experiment [2] of more than 100 µM. The corresponding values for `Cc1cn([C@@H]2CS[C@H](CO)O2)c(=O)nc1N` are 1.9 µM and more than 100 µM.

Regarding `O=c1ccn([C@H]2CS[C@H](CO)O2)c(=O)[nH]1`, in experiment [1] (Human immunodeficiency virus 1), the 50% effective concentration (EC50) was found to be 32.8 µM. Further, the half-inhibitory concentration (IC50) in experiment [2] was more than 100 µM. In experiment [1] (Human immunodeficiency virus 1), `O=c1[nH]c(=O)n([C@@H]2CS[C@H](CO)O2)cc1Br` displayed a 50% effective concentration (EC50) of more than 100 µM. Further, the IC50 in experiment [2] was more than 100 µM. Regarding `Nc1nc(=O)n([C@H]2CS[C@H](CO)O2)cc1I`, the concentration for a half-maximal effect (EC50) in experiment [1] (Human immunodeficiency virus 1) is more than 100 µM. Moreover, in experiment [2], the half-inhibitory concentration (IC50) is more than 100 µM.

Take `Nc1nc(O)c2ncn([C@H]3CS[C@H](CO)O3)c2n1`: the EC50 in experiment [1] (Human immunodeficiency virus 1) is more than 100 µM. This compound also registered a 50% inhibitory concentration (IC50) in experiment [2] of more than 100 µM. `Nc1nc(=O)n([C@H]2CS[C@H](CO)O2)cc1Cl`: in experiment [1] (Human immunodeficiency virus 1), the EC50 is more than 100 µM. This compound had an IC50 in experiment [2] of more than 100 µM. In experiment [1], `Nc1ccn([C@@H]2CS[C@H](CO)O2)c(=O)n1` (stereo in doubt; 13) [LAMIVUDINE] displayed a half-maximal effective concentration (EC50) of 0.0018 µM. Take `Nc1ccn([C@@H]2CS[C@H](CO)O2)c(=O)n1` (stereo in doubt; 14) [LAMIVUDINE]: the midpoint of the response in experiment [1], the EC50, lay at 10.1 µM. In experiment [2], this compound displayed an IC50 of more than 100 µM.

In experiment [1], `Nc1ccn([C@@H]2CS[C@H](CO)O2)c(=O)n1` (stereo in doubt; form 1) [LAMIVUDINE] registered a half-maximal effective concentration (EC50) of 0.21 µM. Consider `Nc1ccn([C@@H]2CS[C@H](CO)O2)c(=O)n1` (stereo in doubt; form 2) [LAMIVUDINE], for which the EC50 in experiment [1] is 0.06 µM. In experiment [1] (Human immunodeficiency virus 1), `Nc1nc(=O)n([C@@H]2CS[C@H](CO)O2)cc1F` [EMTRICITABINE] returned an EC50 of 0.0013 µM. Moreover, in experiment [2], the IC50 is more than 100 µM. In turn, `Cc1cn([C@H]2C[C@H](N=[N+]=[N-])[C@@H](CO)O2)c(=O)[nH]c1=O` [ZIDOVUDINE] displayed an EC50 in experiment [1] (Human immunodeficiency virus 1) of 0.004 µM. The compound also returned a 50% inhibitory concentration (IC50) in experiment [2] of more than 100 µM.
